Assay outcomes: PubChem, Sanford-Burnham Center for Chemical Genomics
SENP8 block-1 – SENP8 protease inhibition; inhibition, % at 10 µM; AID 2540; 330,000 compounds, 1.2% hits; purified SENP8, Z-RLRGG-aminoluciferin cleavage, luminescence; Q96LD8; in the data active = inhibition above about 50%
SENP8 block-2 – inhibitors of human SENP8 protease; Q96LD8; recombinant SENP8, Nedd8 substrate fluorescence; inhibition, % at 20 µM; 360,000 compounds, 0.64% hits; in the data active = inhibition mostly above about 40%, no sharp cut-off; inactive = mostly below about 27%
Apaf-1 inh – human Apaf-1 inhibition | O14727 | reconstituted apoptosome caspase-3 activity, DEVD-Rh110 fluorescence | inhibition, % at 20 µM | 330,000 compounds, 0.71% hits; active = inhibition of at least 40% at 20 µM
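Assay system: Apoptosome proteins | Medium: pH 7.5 Hepes buffer with CHAPS, BSA, DTT | Also added: Cytochrome c and DEVD-Rh110 substrate | Times: 30 min plus 50 min, RT | Detection: Rhodamine 110 fluorescence at Ex 480/Em 540 nm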
SENP6 inh – SENP6 protease inhibition. AID 2599. inhibition, % at 10 µM. Q9GZR1. Recombinant SENP6 catalytic domain, aminoluciferin luminescence. 330,000 compounds, 1.8% hits;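 active = inhibition above about 50% at the single tested dose, limit read from the data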
UBC13 inh – blocks human UBC13 polyubiquitin chain formation; inhibition, % at 20 µM; P61088; TR-FRET; 330,000 compounds, 0.47% hits; AID 485273; in the data active = inhibition above about 45%, passing the limit was not always enough
Target sequence (P61088 whole entry, looked up): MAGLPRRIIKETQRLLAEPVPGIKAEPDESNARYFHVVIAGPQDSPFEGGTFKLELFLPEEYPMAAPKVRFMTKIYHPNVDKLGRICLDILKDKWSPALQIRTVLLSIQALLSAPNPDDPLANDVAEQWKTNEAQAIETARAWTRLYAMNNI
SENP7 inh – SENP7 protease inhibition; recombinant SENP7, Z-RLRGG-aminoluciferin luminescence, 40 min; inhibition, % at 5 µM; 330,000 compounds, 1.5% hits; AID 434973;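 active = inhibition above about 50% at the single test dose, limit read from the data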
Target sequence (Q9BQF6 706-1050 limits assumed): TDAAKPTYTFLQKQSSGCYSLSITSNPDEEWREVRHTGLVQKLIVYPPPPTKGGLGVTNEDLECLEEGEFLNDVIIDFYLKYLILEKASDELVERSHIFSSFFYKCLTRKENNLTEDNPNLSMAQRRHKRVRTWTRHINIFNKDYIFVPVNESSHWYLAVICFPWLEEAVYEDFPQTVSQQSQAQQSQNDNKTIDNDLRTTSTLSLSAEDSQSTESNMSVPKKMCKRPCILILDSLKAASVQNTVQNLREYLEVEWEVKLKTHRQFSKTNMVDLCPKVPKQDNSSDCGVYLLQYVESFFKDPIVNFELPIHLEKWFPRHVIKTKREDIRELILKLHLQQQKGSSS
SENP8 conf – human SENP8 inhibition, confirmed | 6,200 compounds, 40% hits | shares compounds with SENP7 inh | inhibition, % at 12.5 µM | AID 488912 | Recombinant SENP8, Z-RLRGG-aminoluciferin luminescence, 60 min;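 active = mean inhibition across replicates above about 50%, limit read from the data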
SENP6 confirm – human SENP6 inhibition, confirmed | shares compounds with SENP7 inh | recombinant SENP6, Z-RLRGG-aminoluciferin luminescence | inhibition, % at 12.5 µM | 6,200 compounds, 58% hits | AID 488915
SENP7 confirm – human SENP7 inhibition, confirmed. AID 488917. shares compounds with SENP7 inh. inhibition, % at 12.5 µM. 6,200 compounds, 69% hits. recombinant SENP7, Z-RLRGG-aminoluciferin luminescence, 40 min
Casp3 select – caspase-3 inhibition (SENP selectivity assay); inhibition, % at 12.5 µM; 6,200 compounds, 60% hits; purified caspase-3, Z-DEVD-aminoluciferin luminescence, 60 min; shares compounds with SENP7 inh;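 active = mean inhibition above about 50%, limit read from the data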
Target sequence (P42574 28-227 limits assumed): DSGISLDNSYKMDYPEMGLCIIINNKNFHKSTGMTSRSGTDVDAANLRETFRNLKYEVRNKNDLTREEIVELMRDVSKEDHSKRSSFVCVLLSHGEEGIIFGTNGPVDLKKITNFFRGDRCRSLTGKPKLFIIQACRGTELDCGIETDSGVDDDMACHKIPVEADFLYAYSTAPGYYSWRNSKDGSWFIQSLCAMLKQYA
SENP luc ctr – interferes with luciferase luminescence in SENP counter-screen; shares compounds with SENP7 inh; Pre-incubated SENP8/Z-RLRGG-aminoluciferin, luciferase luminescence interference; inhibition, % at 12.5 µM; 6,200 compounds, 39% hits;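 active = mean inhibition above about 50% when retested at one dose, limit read from the data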
Hits are given with their value; 0 = inactive; - = no result shown. Only some compounds are listed: those with a hit (about 3% of all), similar ones and a draw of the others.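 The calls were made as follows, unless noted: active = mean inhibition above about 50% in the one-dose retest (limit read from the data); inactive = the rest.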

SMILES | SENP8 block-1 | SENP8 block-2 | Apaf-1 inh | SENP6 inh | UBC13 inh | SENP7 inh | others
Cc1nn2c(-c3ccc(Cl)cc3)nnc2s1 | 0 | 0 | 0 | 0 | 0 | 0
C=CC[C@@H](Cc1ccc(F)cc1)C(=O)OC[C@H]1CCCN1C(=O)[C@@H](CC=C)CC(=O)N[C@@H](CO)Cc1ccccc1 | 0 | 0 | 0 | 0 | 0 | 0
COc1ccc(C(=O)N2CCCC(c3cc(C(=O)Nc4ccccc4)no3)C2)cc1 (stereo not given) | - | 0 | - | - | - | -
COC(=O)c1ccc2nc(-c3ccc4c(c3)OCO4)cn2c1 | 0 | 0 | 0 | 0 | 0 | 78 | SENP8 conf=0;SENP6 confirm=0;SENP7 confirm=0;Casp3 select=58;SENP luc ctr=0
Cc1nn(-c2ccccc2)c(Cl)c1/C=N/NC(=O)c1ccnn1C | 86.5 | 0 | 0 | 94.0 | 0 | 94.1 | SENP8 conf=59.3;SENP6 confirm=80.8;SENP7 confirm=97.3;Casp3 select=92.4;SENP luc ctr=54.8
Cc1cc([N+](=O)[O-])cc(/C=N\NC(=O)C2COc3ccccc3O2)c1O (stereo not given) | 0 | 0 | 0 | 64.0 | 0 | 0 | SENP8 conf=0;SENP6 confirm=0;SENP7 confirm=66.1;Casp3 select=0;SENP luc ctr=0
C/C(=N\OC(=O)c1ccc(Cl)c(Cl)c1)c1sc(C)nc1C | 0 | 0 | 0 | 51.3 | 0 | 0 | SENP8 conf=0;SENP6 confirm=0;SENP7 confirm=0;Casp3 select=0;SENP luc ctr=0
Cc1ccc(S(=O)(=O)N2[C@H](c3cccc(Cl)c3)CC(=O)[C@@H]3CN(S(=O)(=O)c4ccccc4C)[C@H](c4ccc(Cl)cc4)C[C@@H]32)cc1 | - | 0 | - | - | - | -
O=C(O)c1cccc(NC(=O)c2ccc(Cl)c(S(=O)(=O)N3CCCCCC3)c2)c1 | 78 | 0 | 0 | 85 | 0 | 85 | SENP8 conf=90;SENP6 confirm=89;SENP7 confirm=98;Casp3 select=55;SENP luc ctr=79
O=C(O)c1ccc(N/N=C/c2cccc(C(F)(F)F)c2)cc1 | 66 | 0 | 0 | 74 | 0 | 0 | SENP8 conf=80;SENP6 confirm=70;SENP7 confirm=95;Casp3 select=0;SENP luc ctr=90
Cc1cc2nc(NC(=O)C3(C)CCN3C(=O)C(C)C)[nH]c2cc1C (stereo not given) | - | 0 | - | - | - | -
COc1ccc2nc(NC(=O)c3cccs3)sc2c1 | 94 | 0 | 0 | 96 | 0 | 97 | SENP8 conf=0;SENP6 confirm=0;SENP7 confirm=0;Casp3 select=0;SENP luc ctr=0
CC(=O)Nc1cc(-c2cccc(NS(C)(=O)=O)c2)cn2c(-c3ccc(F)c(Cl)c3)cnc12 | - | 0 | - | - | - | -
O=c1ccc2cccc([N+](=O)[O-])c2[nH]1 | - | 0 | - | - | - | -
COc1cccc(OCc2ccc(Cl)cc2)c1C#N | 93 | 0 | 0 | 91 | 0 | 97 | SENP8 conf=84;SENP6 confirm=96;SENP7 confirm=100;Casp3 select=88;SENP luc ctr=0
Cc1ccn2cc(-c3ccc(Br)cc3)nc2c1 | 94.1 | 0 | 0 | 91.5 | 0 | 97.2 | SENP8 conf=55.9;SENP6 confirm=94.0;SENP7 confirm=96.2;Casp3 select=93.7;SENP luc ctr=0
Nc1[nH]c(C(=O)c2ccccc2)c(-c2ccc(Cl)c(F)c2)c1C(=O)NCCc1c[nH]c2ccccc12 | - | 0 | - | - | - | -
Cc1nn2cc(-c3ccc(Cl)cc3)nc2s1 | 54 | 0 | 0 | 81 | 0 | 87 | SENP8 conf=0;SENP6 confirm=0;SENP7 confirm=0;Casp3 select=0;SENP luc ctr=0
COc1ccc(NC(=O)Nc2sc(NS(=O)(=O)c3ccccc3)nc2C)cc1 | 0 | 0 | 0 | 0 | 0 | 0
Cc1cccc(C)c1NC(=O)C(C1CC1)n1c(-c2ccc(C(F)(F)F)cc2)nc2ccccc21 (stereo not given) | - | 0 | - | - | - | -
COc1ccc(C(=O)c2coc3ccc(OC(C)=O)cc23)cc1 | 60 | 0 | 0 | 0 | 0 | 0 | SENP8 conf=58;SENP6 confirm=55;SENP7 confirm=66;Casp3 select=50;SENP luc ctr=0
COc1ccc(Cn2cc(C(=O)c3ccccc3)c(=O)c3cc(OC)ccc32)cc1 | 0 | 0 | 0 | 0 | 0 | 0
CCC(=O)Nc1cccc(-c2ccc(N3CCCCC3)nn2)c1 | 0 | 0 | 0 | 58.4 | 0 | 52.2 | SENP8 conf=52.1;SENP6 confirm=0;SENP7 confirm=79.1;Casp3 select=77.0;SENP luc ctr=61.4
Cc1ccc2nc(-c3cccnc3SCC(=O)N3c4ccccc4CC3C)[nH]c2c1 (stereo not given) | 0 | 0 | 0 | 55 | 0 | 0 | SENP8 conf=0;SENP6 confirm=0;SENP7 confirm=70;Casp3 select=0;SENP luc ctr=0
O=C(Nc1ccc(N2CCOCC2)cc1)Nc1ccc2nc(-c3ccco3)c(-c3ccco3)nc2c1 | 0 | 0 | 0 | 0 | 0 | 0
SMILES | SENP8 block-1 | SENP8 block-2 | Apaf-1 inh | SENP6 inh | UBC13 inh | SENP7 inh | others
COc1ccc(-c2[nH]n(-c3ccc([N+](=O)[O-])cc3)c(=O)c2C=NCc2ccc(F)cc2)cc1 | 0 | 0 | 0 | 0 | 0 | 0
CCOC(=O)C1=C(c2ccccc2)O/C(=C(/C#N)C(F)(F)F)S1 | 0 | - | 0 | 0 | 0 | 0
CCCCNC(=O)c1ccc2nc(CC)c(N(CC)CCOC)n2c1 | - | 0 | - | - | - | -
C/C(=N\OC(=O)c1ccc(C)cc1)c1sc(C)nc1C | 62.4 | 0 | 0 | 78.9 | 0 | 77.3 | SENP8 conf=0;SENP6 confirm=72.8;SENP7 confirm=92.5;Casp3 select=78.6;SENP luc ctr=57.2
CC(=O)Nc1ccc2nc(NC(=O)c3cccs3)sc2c1 | 83 | 0 | 0 | 93 | 0 | 92 | SENP8 conf=56;SENP6 confirm=87;SENP7 confirm=93;Casp3 select=90;SENP luc ctr=0
O=C(C(=O)N1CCC(Cc2ccccc2)CC1)c1ccccc1 | - | 0 | - | - | - | -
CC[C@@H](C)[C@@H]1CN([C@@H](C)CN2CCC[C@H]2CN2C(N)=NC[C@H]2CC(C)C)C(=N)N1CCCC1CCCC1 | 0 | 0 | 0 | 0 | 0 | 0
CCCCCCOc1ccc(C(=O)O)cc1C#N | 61 | 0 | 0 | 77 | 0 | 0 | SENP8 conf=61;SENP6 confirm=61;SENP7 confirm=85;Casp3 select=77;SENP luc ctr=75
CCCNC(=O)C1(C)CCCN(Cc2csc(-c3ccccc3)n2)C1 (stereo not given) | - | 0 | - | - | - | -
CN(C)c1ccnc2sc3c(SCc4ccc(Cl)cc4)ncnc3c12 | 0 | 0 | 0 | 0 | 0 | 58 | SENP8 conf=0;SENP6 confirm=0;SENP7 confirm=0;Casp3 select=0;SENP luc ctr=0
Cc1ccc2[nH]c(O)c(N=Nc3nc4ccccc4s3)c2c1 | 0 | 0 | 0 | 0 | 0 | 0
O=C(c1cccs1)N1C[C@@H](n2cc(C3CC3)nn2)[C@H](O)C[C@@H]1c1ccccc1 | - | 0 | - | - | - | -
CCN1CCN(c2ccc(S(=O)(=O)N3CCOCC3)cc2NC(=O)C(C)Oc2cccc(Cl)c2)CC1 (stereo not given) | 0 | 0 | 0 | 0 | 0 | 0
COc1cc(C(CCN2CCCC2)c2c(OC)cc(OC)c3c(C)cc(=O)oc23)cc(OC)c1OC (stereo not given) | 0 | 0 | 0 | 0 | 0 | 0
Oc1ccccc1-c1cc(-c2ccccc2)no1 | 85.9 | 0 | 0 | 84.2 | 0 | 95.6 | SENP8 conf=87.1;SENP6 confirm=88.0;SENP7 confirm=101.2;Casp3 select=83.9;SENP luc ctr=64.5
Cc1cccc(C)c1N1C(=O)c2ccccc2NC(=O)C1C(=O)NCCOc1ccccc1 (stereo not given) | - | 0 | - | - | - | -
Cc1cc(N(C)C)ccc1N=Nc1ccc2ncccc2c1 | 92 | 0 | 0 | 92 | 0 | 96 | SENP8 conf=90;SENP6 confirm=96;SENP7 confirm=0;Casp3 select=0;SENP luc ctr=56
Cc1cc(C(=O)Nc2ccc3c(c2)OCCO3)ccc1[N+](=O)[O-] | 77 | 0 | 0 | 84 | 0 | 92 | SENP8 conf=0;SENP6 confirm=57;SENP7 confirm=94;Casp3 select=81;SENP luc ctr=0
COc1ccc2c(=O)c(-c3ccccc3)coc2c1 | 75 | 0 | 0 | 79 | 0 | 80 | SENP8 conf=0;SENP6 confirm=73;SENP7 confirm=93;Casp3 select=84;SENP luc ctr=0
Nc1c(N=Nc2ccccc2F)c(=O)[nH]n1-c1ccccc1 | 55 | 0 | 0 | 80 | 0 | 77 | SENP8 conf=0;SENP6 confirm=0;SENP7 confirm=53;Casp3 select=0;SENP luc ctr=0
O=C(c1ccc(Br)o1)N1CCN(c2ccc3nnc(-c4ccccc4)n3n2)CC1 | 0 | 0 | 0 | 0 | 0 | 0
O=C1C=CN(C2OC(CO)C(O)C2O)C(=O)C1 (stereo not given) | - | 0 | - | - | - | -
